Molecular target: KIX-KID interaction (Homo sapiens, UniProt P16220+Q92793)
Assay: KIX-KID split renilla luciferase
Assay type: biochemical
Method in brief: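 RLuc split into N-terminal (RLucN) and C-terminal (RLucC) halves. RLucC-KIX and KID-RLucN fusions combined with a range of test compound concentrations (top 50 or 100 μM) at 4 °C. Residual RLuc luminescence read after 20 h. Stocks in DMSO, or DMF for one unstable compound. IC50 in μM from at least two independent experiments, each in duplicate.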

Chain of KIX-KID interaction (Q92793 587-666 limits assumed): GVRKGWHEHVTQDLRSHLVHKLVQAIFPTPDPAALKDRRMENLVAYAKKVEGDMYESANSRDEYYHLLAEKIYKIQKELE
Chain of KIX-KID interaction (P16220 87-146 limits assumed): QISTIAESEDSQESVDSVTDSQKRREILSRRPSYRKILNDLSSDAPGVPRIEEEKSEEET

| Compound | Inhibition of KIX-KID interaction in initial screen (NCI diversity set screen at 10 μM) | KIX-KID inhibition (IC50) (split RLuc assay, 4 °C, 20 h incubation, mean ± SD) |
| --- | --- | --- |
| O=[N+]([O-])c1ccc(Sc2cccc[n+]2[O-])c2nonc12 [compound 1, 2-[(7-nitrobenzo[c][1,2,5]oxadiazol-4-yl)thio]pyridine 1-oxide] | consistently shown to efficaciously inhibit KIX-KID interaction |  |
| O=[N+]([O-])c1cc(NCc2cccc3nonc23)ccc1Cl [9a] |  | inactive |
